According to ChEMBL document CHEMBL1132163 (Bioorg Med Chem Lett, 1999):

What was measured:
[1] = molecular target: T1, Cyclin-dependent kinase 1 (Homo sapiens, UniProt P06493); test: Inhibition of cyclin-dependent kinase 1 (CDK1) (Not active)
[2] = molecular target: T1, Cyclin-dependent kinase 1; test: Inhibitory activity against cyclin-dependent kinase 1 (CDK1) was determined
[3] = molecular target: Protein kinase C alpha type (Homo sapiens, UniProt P17252); test: Inhibition of Protein kinase C alpha
[4] = Inhibition of human bladder carcinoma T24 cell proliferation; type: functional, cell-based, T-24
In short: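 T24 cells seeded 1.5 x 10^3/well, attached overnight (16-18h), washed with serum-free medium, exposed to serial drug dilutions 4-5 days (≥2-3 control divisions); duplicates per concentration. Fixed 3.3% glutaraldehyde, methylene blue 0.05% stain, eluted 3% HCl, OD 665nm.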

[5] = molecular target: cAMP-dependent protein kinase (PKA) (Homo sapiens, UniProt P22694+P17612+P22612); test: Inhibition of Protein kinase A; type: protein assay
[6] = molecular target: T2, Epidermal growth factor receptor (Homo sapiens, UniProt P00533); test: Inhibit of epidermal growth factor receptor (EGFR)
[7] = molecular target: T2, Epidermal growth factor receptor; test: Inhibition of epidermal growth factor receptor (EGFR) (inactive)

T1 sequence (P06493 whole entry): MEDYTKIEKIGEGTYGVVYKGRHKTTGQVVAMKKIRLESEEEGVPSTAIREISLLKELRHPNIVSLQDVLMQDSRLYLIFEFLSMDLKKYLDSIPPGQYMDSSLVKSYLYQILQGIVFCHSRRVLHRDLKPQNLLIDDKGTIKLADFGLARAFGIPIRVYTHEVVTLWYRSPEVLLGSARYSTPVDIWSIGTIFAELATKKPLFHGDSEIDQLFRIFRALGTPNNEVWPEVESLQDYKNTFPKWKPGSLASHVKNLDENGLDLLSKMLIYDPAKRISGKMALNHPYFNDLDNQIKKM
T2 sequence (P00533 whole entry): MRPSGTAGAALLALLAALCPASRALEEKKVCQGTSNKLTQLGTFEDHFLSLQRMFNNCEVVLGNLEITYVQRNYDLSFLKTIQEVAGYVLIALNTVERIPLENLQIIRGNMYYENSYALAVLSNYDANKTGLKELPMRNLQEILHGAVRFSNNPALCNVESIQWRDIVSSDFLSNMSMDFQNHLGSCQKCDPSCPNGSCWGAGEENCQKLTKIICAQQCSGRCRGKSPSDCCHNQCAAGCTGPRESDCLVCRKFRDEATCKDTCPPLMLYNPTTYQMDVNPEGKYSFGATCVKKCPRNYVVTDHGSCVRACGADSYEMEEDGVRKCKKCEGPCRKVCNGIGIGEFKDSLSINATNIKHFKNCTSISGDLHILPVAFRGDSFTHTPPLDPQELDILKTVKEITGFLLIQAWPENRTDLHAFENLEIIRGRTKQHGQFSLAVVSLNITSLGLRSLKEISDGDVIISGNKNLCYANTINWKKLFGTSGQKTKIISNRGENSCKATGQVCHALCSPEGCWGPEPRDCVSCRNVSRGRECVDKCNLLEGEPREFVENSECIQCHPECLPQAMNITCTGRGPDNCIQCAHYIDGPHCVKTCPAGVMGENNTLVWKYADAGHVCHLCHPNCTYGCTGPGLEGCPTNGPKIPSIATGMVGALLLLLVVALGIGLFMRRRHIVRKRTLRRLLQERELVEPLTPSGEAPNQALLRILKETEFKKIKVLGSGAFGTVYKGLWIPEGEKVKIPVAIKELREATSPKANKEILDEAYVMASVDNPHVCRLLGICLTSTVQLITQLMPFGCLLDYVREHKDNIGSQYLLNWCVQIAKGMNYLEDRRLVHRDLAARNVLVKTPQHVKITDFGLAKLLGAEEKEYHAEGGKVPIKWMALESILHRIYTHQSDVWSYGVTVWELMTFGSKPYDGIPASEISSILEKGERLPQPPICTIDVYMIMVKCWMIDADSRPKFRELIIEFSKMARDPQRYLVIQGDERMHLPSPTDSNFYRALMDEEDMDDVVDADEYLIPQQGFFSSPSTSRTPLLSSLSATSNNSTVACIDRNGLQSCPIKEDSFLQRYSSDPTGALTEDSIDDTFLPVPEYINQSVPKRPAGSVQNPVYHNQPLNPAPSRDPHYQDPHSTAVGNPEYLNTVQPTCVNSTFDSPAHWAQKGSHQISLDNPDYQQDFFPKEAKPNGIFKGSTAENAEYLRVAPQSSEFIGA

SMILES: CCn1cnc2c(Nc3cccc(C#N)c3)nc(NCCO)nc21
- IC50 [1]: Not Active

SMILES: CCn1cnc2c(Nc3ccc(F)cc3)nc(N[C@H]3CC[C@H](N)CC3)nc21
- IC50 [2]: 0.031 µM

SMILES: CCn1cnc2c(Nc3cccc(F)c3)nc(NCCO)nc21
- IC50 [2]: 0.44 µM

SMILES: CCn1cnc2c(Nc3cccc(C#N)c3)nc(N[C@H]3CC[C@H](O)CC3)nc21
- IC50 [2]: 0.028 µM

SMILES: CCn1cnc2c(Nc3cccc(OC)c3)nc(N[C@H]3CC[C@@H](N)CC3)nc21
- IC50 [2]: 0.34 µM

SMILES: CCn1cnc2c(Nc3ccc(F)cc3)nc(N[C@@H]3CCCC[C@@H]3N)nc21
- IC50 [2]: 0.15 µM

SMILES: CCn1cnc2c(Nc3cccc(C(F)(F)F)c3)nc(NCCN)nc21
- IC50 [2]: 0.7 µM

SMILES: CCn1cnc2c(Nc3cccc(F)c3)nc(N[C@H]3CC[C@@H](N)CC3)nc21
- IC50 [2]: 0.35 µM

SMILES: CCn1cnc2c(Nc3cccc(C(F)(F)F)c3)nc(N[C@H]3CC[C@H](N)CC3)nc21
- IC50 [2]: 0.14 µM

SMILES: CCn1cnc2c(Nc3ccc(F)cc3)nc(N[C@H]3CC[C@@H](N)CC3)nc21
- IC50 [2]: 0.1 µM

SMILES: CCn1cnc2c(Nc3cccc(Cl)c3)nc(NCCN)nc21
- IC50 [3]: 31.5 µM
- IC50 [2]: 0.08 µM
- IC50 ([4]; Homo sapiens, T-24): 3.16 µM
- IC50 [5]: 180 µM
- IC50 [6]: > 100 µM

SMILES: CCn1cnc2c(Nc3cccc(F)c3)nc(N[C@@H]3CCCC[C@@H]3N)nc21
- IC50 [2]: 0.25 µM

SMILES: CCn1cnc2c(Nc3cccc(C(F)(F)F)c3)nc(N[C@H]3CC[C@@H](N)CC3)nc21
- IC50 [2]: 0.29 µM

SMILES: CCn1cnc2c(Nc3cccc(F)c3)nc(N[C@H]3CC[C@H](O)CC3)nc21
- IC50 [2]: 0.032 µM

SMILES: CCn1cnc2c(Nc3ccc(F)cc3)nc(N[C@H]3CC[C@H](O)CC3)nc21
- IC50 [2]: 0.04 µM

SMILES: CCn1cnc2c(Nc3cccc(OC)c3)nc(N[C@@H]3CCCC[C@@H]3N)nc21
- IC50 [2]: 0.23 µM

SMILES: CCn1cnc2c(Nc3cccc(C#N)c3)nc(NCCN)nc21
- IC50 [2]: 0.56 µM

SMILES: CCn1cnc2c(Nc3ccc(F)cc3)nc(NCCN)nc21 [listing 1 of 2 here]
- IC50 [2]: 0.45 µM

SMILES: CCn1cnc2c(Nc3cccc(Cl)c3)nc(N3CCCCC3CO)nc21 (stereo not drawn)
- IC50 [2]: 0.039 µM
- IC50 ([4]; Homo sapiens, T-24): 3.65 µM

SMILES: CCn1cnc2c(Nc3cccc(C(F)(F)F)c3)nc(N[C@@H]3CCCC[C@@H]3N)nc21
- IC50 [2]: 0.31 µM

SMILES: CCn1cnc2c(Nc3cccc(OC)c3)nc(N[C@H]3CC[C@H](N)CC3)nc21
- IC50 [2]: 0.16 µM

SMILES: CCn1cnc2c(Nc3cccc(C#N)c3)nc(N[C@H]3CC[C@@H](N)CC3)nc21
- IC50 [2]: 0.35 µM

SMILES: CCn1cnc2c(Nc3cccc(Cl)c3)nc(N[C@H]3CC[C@@H](O)CC3)nc21
- IC50 ([4]; Homo sapiens, T-24): 0.83 µM

SMILES: CCn1cnc2c(Nc3cccc(Cl)c3)nc(N[C@H]3CC[C@H](O)CC3)nc21
- IC50 [2]: 0.03 µM

SMILES: CCn1cnc2c(Nc3cccc(C#N)c3)nc(N[C@@H]3CCCC[C@@H]3N)nc21
- IC50 [2]: 0.35 µM

SMILES: CCn1cnc2c(Nc3cccc(C(F)(F)F)c3)nc(NCCO)nc21
- IC50 [1]: Not Active

SMILES: CCn1cnc2c(Nc3cccc(F)c3)nc(N[C@H]3CC[C@H](N)CC3)nc21
- IC50 [2]: 0.15 µM

SMILES: CCn1cnc2c(Nc3cccc(OC)c3)nc(NCCN)nc21
- IC50 [2]: 0.55 µM
- IC50 ([4]; Homo sapiens, T-24): 9.9 µM

SMILES: CCn1cnc2c(Nc3cccc(Cl)c3)nc(N3CCC[C@@H]3CO)nc21
- IC50 [3]: 38.5 µM
- IC50 [2]: 0.08 µM
- IC50 ([4]; Homo sapiens, T-24): 6.71 µM
- IC50 [7]: Not Active
- IC50 [5]: > 500 µM

SMILES: CCn1cnc2c(Nc3cccc(Cl)c3)nc(NCCO)nc21
- IC50 [2]: 0.33 µM
- IC50 ([4]; Homo sapiens, T-24): 17.5 µM

SMILES: CCn1cnc2c(Nc3ccc(F)cc3)nc(NCCO)nc21
- IC50 [2]: 0.38 µM

SMILES: CCn1cnc2c(Nc3cccc(Cl)c3)nc(N[C@H]3CC[C@H](N)CC3)nc21
- IC50 [2]: 0.039 µM

SMILES: CCn1cnc2c(Nc3cccc(OC)c3)nc(N[C@H]3CC[C@H](O)CC3)nc21
- IC50 [2]: 0.09 µM

SMILES: CCn1cnc2c(Nc3cccc(C(F)(F)F)c3)nc(N[C@H]3CC[C@H](O)CC3)nc21
- IC50 [2]: 0.028 µM

SMILES: CCn1cnc2c(Nc3cccc(Cl)c3)nc(N[C@H]3CCC[C@@H](N)C3)nc21
- IC50 [3]: 6 µM
- IC50 [2]: 0.12 µM
- IC50 ([4]; Homo sapiens, T-24): 1.5 µM
- IC50 [5]: 150 µM

SMILES: CCn1cnc2c(Nc3cccc(Cl)c3)nc(N3CCC[C@@H]3CN)nc21
- IC50 [2]: 0.041 µM
- IC50 ([4]; Homo sapiens, T-24): 2.35 µM

SMILES: CCn1cnc2c(Nc3ccc(OC)cc3)nc(NCCN)nc21
- IC50 [2]: 0.55 µM

SMILES: CCn1cnc2c(Nc3cccc(OC)c3)nc(NCCO)nc21
- IC50 [2]: 1 µM

SMILES: CCn1cnc2c(Nc3cccc(C#N)c3)nc(N[C@H]3CC[C@H](N)CC3)nc21
- IC50 [2]: 0.085 µM

SMILES: CCn1cnc2c(Nc3cccc(F)c3)nc(NCCN)nc21 [listing 1 of 2 here]
- IC50 [2]: 0.6 µM

SMILES: CCn1cnc2c(Nc3cccc(C(F)(F)F)c3)nc(NCCN)nc21.Cl
- IC50 [3]: 50 µM
- IC50 [2]: 0.7 µM
- IC50 ([4]; Homo sapiens, T-24): 6.08 µM
- IC50 [5]: 500 µM
- IC50 [6]: > 10 µM

SMILES: CCn1cnc2c(Nc3cccc(F)c3)nc(NCCN)nc21 [listing 2 of 2 here]
- IC50 [2]: 0.6 µM
- IC50 ([4]; Homo sapiens, T-24): 6.5 µM

SMILES: CCn1cnc2c(Nc3ccc(F)cc3)nc(NCCN)nc21 [listing 2 of 2 here]
- IC50 [2]: 0.45 µM
- IC50 ([4]; Homo sapiens, T-24): 8.3 µM

SMILES: CCn1cnc2c(Nc3cccc(C#N)c3)nc(NCCN)nc21.Cl
- IC50 [3]: 78 µM
- IC50 [2]: 0.56 µM
- IC50 ([4]; Homo sapiens, T-24): 5.24 µM
- IC50 [5]: > 500 µM
- IC50 [6]: > 10 µM

SMILES: CCn1cnc2c(Nc3cccc(Cl)c3)nc(N[C@H]3CC[C@@H](N)CC3)nc21 (stereo in doubt)
- IC50 [2]: 0.14 µM

SMILES: CCn1cnc2c(Nc3cccc(Cl)c3)nc(N[C@@H]3CCCC[C@@H]3N)nc21 (stereo in doubt)
- IC50 [2]: 0.031 µM

SMILES: CCn1cnc2c(Nc3cccc(Cl)c3)nc(N[C@@H]3CCCC[C@@H]3N)nc21 (stereo in doubt; 12)
- IC50 [3]: 30 µM
- IC50 [2]: 0.11 µM
- IC50 ([4]; t-24): 1.35 µM
- IC50 [5]: 335 µM
- IC50 [6]: 2 µM

SMILES: CCn1cnc2c(Nc3cccc(Cl)c3)nc(N[C@@H]3CCCC[C@@H]3N)nc21 (stereo in doubt; 13)
- IC50 [3]: 13.5 µM
- IC50 [2]: 0.025 µM
- IC50 ([4]; t-24): 0.48 µM
- IC50 [5]: 150 µM
- IC50 [6]: 5.1 µM

SMILES: CCn1cnc2c(Nc3cccc(Cl)c3)nc(N[C@H]3CC[C@@H](N)CC3)nc21 (stereo in doubt; 15)
- IC50 [2]: 0.039 µM
- IC50 ([4]; Homo sapiens, T-24): 0.54 µM
